From ChEMBL document CHEMBL1123925 (J Med Chem, 1987) come the findings set out here.

Each structure is given as a SMILES string. Where only a bound is given, the exact number is not on record here.

The target of one experiment is GABA B receptor (Rattus norvegicus, UniProt O88871+Q9Z0U4). Briefly: Displacement of [3H]baclofen from Gamma-aminobutyric acid type B receptor of rat brain membranes. It counts as cell membranes, Membrane. The essentials:
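Rat whole-brain synaptic membranes were water-washed and frozen at -20 °C for at least 18 h. They were then washed repeatedly in 50 mM Tris-HCl pH 7.4 with 2.5 mM CaCl2 at 20 °C. The assay was stopped by centrifugation and read by scintillation counting. IC50 values are means of two experiments.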
For orientation: Loss of bound radioactivity is the signal in a displacement assay; it reports binding, not function.

Experiment [1] concerns the target GABA-A receptor; anion channel. The experiment is described as follows: Displacement of [3H]GABA from Gamma-aminobutyric acid A receptor ofrat brain membranes. Set-up: species or system Rattus norvegicus. In short, it runs like this: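 Male Wistar rat whole-brain synaptic membranes, frozen at -20 °C for at least 18 h, Triton X-100 (0.05%) treated at 37 °C for 30 min. Filtration, scintillation counting. Nonspecific binding with 100 μM muscimol. IC50 by log-probit analysis; means of two triplicate experiments.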

Chain of GABA B receptor (Q9Z0U4 whole entry): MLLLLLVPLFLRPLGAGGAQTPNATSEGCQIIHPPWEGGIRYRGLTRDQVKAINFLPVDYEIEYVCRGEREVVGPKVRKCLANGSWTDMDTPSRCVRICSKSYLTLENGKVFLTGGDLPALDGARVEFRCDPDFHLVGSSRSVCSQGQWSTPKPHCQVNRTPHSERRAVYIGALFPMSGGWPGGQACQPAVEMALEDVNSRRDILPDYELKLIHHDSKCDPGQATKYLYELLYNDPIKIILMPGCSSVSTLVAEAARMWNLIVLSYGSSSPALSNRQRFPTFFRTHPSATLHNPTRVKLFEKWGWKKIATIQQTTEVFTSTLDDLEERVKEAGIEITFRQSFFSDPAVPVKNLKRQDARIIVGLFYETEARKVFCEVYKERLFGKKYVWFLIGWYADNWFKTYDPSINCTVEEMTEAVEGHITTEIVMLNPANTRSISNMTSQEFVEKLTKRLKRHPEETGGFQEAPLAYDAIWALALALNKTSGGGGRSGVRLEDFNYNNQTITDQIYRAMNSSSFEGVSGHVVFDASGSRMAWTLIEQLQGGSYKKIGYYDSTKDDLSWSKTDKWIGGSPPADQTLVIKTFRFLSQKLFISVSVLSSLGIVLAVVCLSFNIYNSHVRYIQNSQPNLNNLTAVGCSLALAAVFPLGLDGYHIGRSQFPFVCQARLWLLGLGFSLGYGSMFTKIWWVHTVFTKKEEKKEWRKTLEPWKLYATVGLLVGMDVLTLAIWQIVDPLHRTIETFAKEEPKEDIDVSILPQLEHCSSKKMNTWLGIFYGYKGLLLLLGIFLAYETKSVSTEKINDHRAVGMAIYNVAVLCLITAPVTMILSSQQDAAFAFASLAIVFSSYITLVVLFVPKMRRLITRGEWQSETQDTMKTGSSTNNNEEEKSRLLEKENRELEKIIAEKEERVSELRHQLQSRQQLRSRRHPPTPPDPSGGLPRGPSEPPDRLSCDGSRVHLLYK
Chain of GABA B receptor (O88871 whole entry): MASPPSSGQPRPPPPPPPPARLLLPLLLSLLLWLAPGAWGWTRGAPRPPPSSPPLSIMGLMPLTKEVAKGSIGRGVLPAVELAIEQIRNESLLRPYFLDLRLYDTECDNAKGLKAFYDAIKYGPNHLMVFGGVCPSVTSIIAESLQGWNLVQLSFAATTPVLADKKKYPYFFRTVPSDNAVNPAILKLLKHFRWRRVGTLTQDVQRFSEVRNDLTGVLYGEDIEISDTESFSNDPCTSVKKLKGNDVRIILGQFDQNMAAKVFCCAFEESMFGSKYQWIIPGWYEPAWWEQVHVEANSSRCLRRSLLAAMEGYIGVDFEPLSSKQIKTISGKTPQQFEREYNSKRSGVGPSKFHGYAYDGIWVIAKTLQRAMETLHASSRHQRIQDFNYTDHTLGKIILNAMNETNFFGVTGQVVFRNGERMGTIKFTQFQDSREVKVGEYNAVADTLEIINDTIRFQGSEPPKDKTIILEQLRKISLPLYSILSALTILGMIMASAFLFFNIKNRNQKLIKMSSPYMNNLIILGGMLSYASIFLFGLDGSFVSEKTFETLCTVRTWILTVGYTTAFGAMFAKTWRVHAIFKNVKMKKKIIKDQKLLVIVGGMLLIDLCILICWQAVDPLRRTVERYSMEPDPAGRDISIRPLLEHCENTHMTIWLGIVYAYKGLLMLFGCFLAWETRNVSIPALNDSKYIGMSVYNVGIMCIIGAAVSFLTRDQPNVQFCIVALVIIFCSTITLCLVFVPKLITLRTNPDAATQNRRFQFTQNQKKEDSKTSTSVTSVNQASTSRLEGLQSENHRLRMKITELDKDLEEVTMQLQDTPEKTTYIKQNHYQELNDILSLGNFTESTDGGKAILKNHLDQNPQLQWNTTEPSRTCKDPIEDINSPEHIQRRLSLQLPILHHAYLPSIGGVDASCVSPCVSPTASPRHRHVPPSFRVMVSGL

By IC50 is commonly meant the concentration at which inhibition is half-maximal. Read a high IC50 as weaker potency in that assay. Consider `NCC(CC(=O)O)c1ccc(OCc2ccc(F)cc2)cc1` (centres undefined), for which the IC50 (on GABA B receptor; in experiment [1]) was greater than 100 µM each time.

As to `NCC(CC(=O)O)c1cc2ccccc2o1` (centres undefined), the IC50 is 18 µM on GABA B receptor and greater than 100 µM in experiment [1].

Turning to `COc1ccc2oc(C(CN)CC(=O)O)cc2c1` (centres undefined), the IC50 on GABA B receptor was 5.6 µM; in experiment [1], greater than 100 µM.

Take `NCC(CC(=O)O)c1ccc(OCc2ccc(Cl)s2)cc1` (centres undefined): the IC50 in experiment [1] was greater than 100 µM.

With `NCC(CC(=O)O)C1Cc2ccccc2O1` (centres undefined), the IC50 (at GABA B receptor; in experiment [1]) was greater than 100 µM throughout.

Consider `NCC(CC(=O)O)c1ccc(O)cc1` (centres undefined), for which the IC50 (on GABA B receptor; in experiment [1]) was greater than 100 µM each time.

In turn, `NCc1cc(=O)[nH]o1` [MUSCIMOL] had an IC50 in experiment [1] of 0.01 µM.

As to `Cn1c(=O)oc2cc(C(CN)CC(=O)O)ccc21` (centres undefined), the IC50 (on GABA B receptor; in experiment [1]) was greater than 100 µM in each case.

Take `COc1ccc2c(c1)CC(C(CN)CC(=O)O)O2` (centres undefined): the IC50 (on GABA B receptor; in experiment [1]) was greater than 100 µM in each case.

For the compound `NCC(CC(=O)O)c1ccc(OCc2ccccc2)cc1` (centres undefined), the IC50 (at GABA B receptor; in experiment [1]) was greater than 100 µM in each case.

In experiment [1], `CC(C)Oc1ccc(C(CN)CC(=O)O)cc1` (centres undefined) showed an IC50 greater than 100 µM.
